Laboratory results: ChEMBL document CHEMBL1821590, “Novel dihydropyrimidines and its pyrazole derivatives: synthesis and pharmacological screening” (Eur J Med Chem, 2011)
Converted amounts (≈) assume the structure as drawn.

Tests used:
Format in all cases: functional
Metaphire posthuma [1] = assay: Anthelmintic activity against Pheretima posthuma assessed as time taken for complete parasite paralysis at 0.1% w/v
Method in brief: (§1)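 Earthworms (Pheretima posthuma) exposed to test solutions at 0.1, 0.2 and 0.5% w/v; time in minutes to complete paralysis (worms motionless) recorded. Albendazole as standard. Mean of three determinations ± S.D.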

Metaphire posthuma [2] = assay: Anthelmintic activity against Pheretima posthuma assessed as time taken for parasite death at 0.2% w/v
Method in brief: (§2)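 Earthworms (Pheretima posthuma, spelled Perituma posthuma in text) exposed to test compounds at 0.1, 0.2 and 0.5% w/v. Albendazole served as standard, with an untreated control. Paralysis was recorded as the time until worms became motionless, then time to death was recorded, in minutes. Each value is the mean of three determinations with S.D.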

Candida albicans [3] = assay: Antimicrobial activity against Candida albicans at 100 ug/ml by paper disc method; conditions: read-out: IZ
Method in brief: (§3)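 Paper disc method against A. niger and C. albicans, with compounds at 25, 50 and 100 µg/mL. Amphotericin-B as standard.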

Escherichia coli [4] = assay: Antimicrobial activity against Escherichia coli at 50 ug/ml by agar plate diffusion technique; conditions: read-out: IZ
Method in brief: (§4)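 Agar plate diffusion against E. coli, P. aeruginosa, S. aureus and B. subtilis, with compounds at 25, 50 and 100 µg/mL. Streptomycin as standard.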

Bacillus subtilis [5] = assay: Antimicrobial activity against Bacillus subtilis at 100 ug/ml by agar plate diffusion technique; conditions: read-out: IZ; method in brief: as §4
Metaphire posthuma [6] = assay: Anthelmintic activity against Pheretima posthuma assessed as time taken for complete parasite paralysis at 0.2% w/v; method in brief: as §1
Aspergillus niger [7] = assay: Antimicrobial activity against Aspergillus niger at 50 ug/ml by paper disc method; conditions: read-out: IZ; method in brief: as §3
Escherichia coli [8] = assay: Antimicrobial activity against Escherichia coli at 100 ug/ml by agar plate diffusion technique; conditions: read-out: IZ; method in brief: as §4
Bacillus subtilis [9] = assay: Antimicrobial activity against Bacillus subtilis at 25 ug/ml by agar plate diffusion technique; conditions: read-out: IZ; method in brief: as §4
Pseudomonas aeruginosa [10] = assay: Antimicrobial activity against Pseudomonas aeruginosa at 50 ug/ml by agar plate diffusion technique; conditions: read-out: IZ; method in brief: as §4
Aspergillus niger [11] = assay: Antimicrobial activity against Aspergillus niger at 25 ug/ml by paper disc method; conditions: read-out: IZ; method in brief: as §3
Staphylococcus aureus [12] = assay: Antimicrobial activity against Staphylococcus aureus at 25 ug/ml by agar plate diffusion technique; conditions: read-out: IZ; method in brief: as §4
Escherichia coli [13] = assay: Antimicrobial activity against Escherichia coli at 25 ug/ml by agar plate diffusion technique; conditions: read-out: IZ; method in brief: as §4
Bacillus subtilis [14] = assay: Antimicrobial activity against Bacillus subtilis at 50 ug/ml by agar plate diffusion technique; conditions: read-out: IZ; method in brief: as §4
[15] = Antioxidant activity assessed as inhibition of lipid peroxidation using egg lecithin liposomes incubated for 1 hr
Method in brief: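 Egg lecithin (3 mg/mL, phosphate buffer pH 7.4) sonicated 10 min to form liposomes. Sample or ascorbic acid (12.5–100 µg/mL) added. Peroxidation induced with FeCl3 and L-ascorbic acid, 1 h at 37 °C. Stopped with HCl/TCA/TBA/BHA, boiled 15 min, centrifuged, supernatant read at 532 nm. Triplicate. % inhibition vs control. IC50 derived.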

Metaphire posthuma [16] = assay: Anthelmintic activity against Pheretima posthuma assessed as time taken for parasite death at 0.1% w/v; method in brief: as §2
Metaphire posthuma [17] = assay: Anthelmintic activity against Pheretima posthuma assessed as time taken for parasite death at 0.5% w/v; method in brief: as §2
[18] = Antioxidant activity assessed as hydrogen peroxide scavenging activity after 10 mins
Method in brief: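 H2O2 (20 mM) in PBS pH 7.4. 1 mL of sample or ascorbic acid in methanol (12.5–100 µg/mL) added to 2 mL H2O2 solution. A230 read after 10 min. % inhibition = [1 − (Vt/Vc)] × 100. Triplicate, averaged. IC50 derived from % inhibition across concentrations.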

Candida albicans [19] = assay: Antimicrobial activity against Candida albicans at 50 ug/ml by paper disc method; conditions: read-out: IZ; method in brief: as §3
Candida albicans [20] = assay: Antimicrobial activity against Candida albicans at 25 ug/ml by paper disc method; conditions: read-out: IZ; method in brief: as §3
Staphylococcus aureus [21] = assay: Antimicrobial activity against Staphylococcus aureus at 100 ug/ml by agar plate diffusion technique; conditions: read-out: IZ; method in brief: as §4
Metaphire posthuma [22] = assay: Anthelmintic activity against Pheretima posthuma assessed as time taken for complete parasite paralysis at 0.5% w/v; method in brief: as §1
[23] = Antiinflammatory activity assessed as inhibition of albumin denaturation at 100 ug/ml by UV-visible spectrophotometry
Method in brief: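 Compounds dissolved in minimal DMF, diluted in PBS pH 7.4 (final DMF <2.5%). 1 mL test solution (100 µg/mL) plus 1 mL 1% albumin in PBS, 15 min at 27 ± 1 °C, then heated 10 min at 60 ± 1 °C. After cooling, turbidity read at 660 nm. % inhibition = [(Vt/Vc) − 1] × 100 against a no-drug control. Triplicate, averaged. Diclofenac standard.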

Aspergillus niger [24] = assay: Antimicrobial activity against Aspergillus niger at 100 ug/ml by paper disc method; conditions: read-out: IZ; method in brief: as §3
[25] = Antioxidant activity assessed as nitric oxide radical scavenging activity after 150 mins
Method in brief: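 10 mM sodium nitroprusside (4 mL), PBS pH 7.4 (1 mL) and sample or ascorbic acid in DMSO (1 mL, 12.5–100 µg/mL), incubated 150 min at 25 °C. Nitrite detected with sulphanilic acid (5 min) then naphthylethylenediamine (30 min, diffused light). Read at […]. Triplicate. % inhibition = [1 − (Vt/Vc)] × 100. IC50 derived from it.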

Staphylococcus aureus [26] = assay: Antimicrobial activity against Staphylococcus aureus at 50 ug/ml by agar plate diffusion technique; conditions: read-out: IZ; method in brief: as §4
Pseudomonas aeruginosa [27] = assay: Antimicrobial activity against Pseudomonas aeruginosa at 100 ug/ml by agar plate diffusion technique; conditions: read-out: IZ; method in brief: as §4
Pseudomonas aeruginosa [28] = assay: Antimicrobial activity against Pseudomonas aeruginosa at 25 ug/ml by agar plate diffusion technique; conditions: read-out: IZ; method in brief: as §4
[29] = Antioxidant activity assessed as potassium ferricyanide ion reducing power after 20 mins
Method in brief: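 Oyaizu method. Samples or ascorbic acid in DMF (12.5–100 µg/mL) mixed with 0.2 M phosphate buffer pH 6.6 and 1% potassium ferricyanide, 20 min at 50 °C. 10% TCA added, centrifuged. Supernatant mixed with water and 0.1% FeCl3, read at 700 nm. % = [(Vt/Vc) − 1] × 100. IC50 derived.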

Row | Structure (SMILES) | Time (Metaphire posthuma [1]) [min] | Time (Metaphire posthuma [2]) [min] | zone of inhibition at 100 µg/mL (Candida albicans [3]) [mm] | zone of inhibition at 50 µg/mL (Escherichia coli [4]) [mm] | zone of inhibition at 100 µg/mL (Bacillus subtilis [5]) [mm] | Time (Metaphire posthuma [6]) [min] | zone of inhibition at 50 µg/mL (Aspergillus niger [7]) [mm] | zone of inhibition at 100 µg/mL (Escherichia coli [8]) [mm] | zone of inhibition at 25 µg/mL (Bacillus subtilis [9]) [mm] | zone of inhibition at 50 µg/mL (Pseudomonas aeruginosa [10]) [mm] | zone of inhibition at 25 µg/mL (Aspergillus niger [11]) [mm] | zone of inhibition at 25 µg/mL (Staphylococcus aureus [12]) [mm] | zone of inhibition at 25 µg/mL (Escherichia coli [13]) [mm] | zone of inhibition at 50 µg/mL (Bacillus subtilis [14]) [mm] | IC50 [15] [µg/mL] | Time (Metaphire posthuma [16]) [min] | Time (Metaphire posthuma [17]) [min] | IC50 [18] [µg/mL] | zone of inhibition at 50 µg/mL (Candida albicans [19]) [mm] | zone of inhibition at 25 µg/mL (Candida albicans [20]) [mm] | also measured
1 | CCOC(=O)c1cnn(-c2nc(-c3ccc(OC)cc3)c(C#N)c(=O)n2C)c1N | 52.09 | 63.37 | 19.8 | 14.7 | 18.1 | 49.46 | 13 | 17.4 | 10.2 | 10.2 | 11.6 | 10.1 | 10.5 | 14 | 68 (≈ 172 µM) | 67.41 | 57.93 | 74 (≈ 188 µM) | 12.6 | 9.62 | zone of inhibition at 100 µg/mL (Staphylococcus aureus [21]): 18.6 mm; Time (Metaphire posthuma [22]): 45.02 min; inhibition [23]: 13.6%; zone of inhibition at 100 µg/mL (Aspergillus niger [24]): 20.7 mm; IC50 [25]: 79 µg/mL (≈ 200 µM); zone of inhibition at 50 µg/mL (Staphylococcus aureus [26]): 15.1 mm; zone of inhibition at 100 µg/mL (Pseudomonas aeruginosa [27]): 16.1 mm; zone of inhibition at 25 µg/mL (Pseudomonas aeruginosa [28]): 8.21 mm; IC50 [29]: 59 µg/mL (≈ 150 µM)
2 | CCOC(=O)c1cnn(-c2nc(-c3cccc(OC)c3OC)c(C#N)c(=O)n2C)c1N | 75.14 | 62.12 | 17 | 12.4 | 19.2 | 55.1 | 12.1 | 16.2 | 11.6 | 12.3 | 10.8 | 10.3 | 10.3 | 15.1 | 57 (≈ 134 µM) | 87.55 | 52.69 | 67 (≈ 158 µM) | 13.5 | 9.41 | zone of inhibition at 100 µg/mL (Staphylococcus aureus [21]): 18.7 mm; Time (Metaphire posthuma [22]): 43.9 min; inhibition [23]: 33.9%; zone of inhibition at 100 µg/mL (Aspergillus niger [24]): 18.9 mm; IC50 [25]: 69 µg/mL (≈ 163 µM); zone of inhibition at 50 µg/mL (Staphylococcus aureus [26]): 14.1 mm; zone of inhibition at 100 µg/mL (Pseudomonas aeruginosa [27]): 17.4 mm; zone of inhibition at 25 µg/mL (Pseudomonas aeruginosa [28]): 9.9 mm; IC50 [29]: 54 µg/mL (≈ 127 µM)
3 | CSc1nc(-c2ccccc2F)c(C#N)c(=O)n1C | 72.34 | 85.73 | 16 | 13.8 | 29.4 | 71.4 | 14.9 | 14.2 | 16.9 | 10.4 | 12.7 | 12.2 | 10.9 | 20.2 | 58 (≈ 211 µM) | 90.4 | 69.54 | 63 (≈ 229 µM) | 12.1 | 10.8 | zone of inhibition at 100 µg/mL (Staphylococcus aureus [21]): 20.9 mm; Time (Metaphire posthuma [22]): 55.17 min; inhibition [23]: 69.3%; zone of inhibition at 100 µg/mL (Aspergillus niger [24]): 22.7 mm; IC50 [25]: 78 µg/mL (≈ 283 µM); zone of inhibition at 50 µg/mL (Staphylococcus aureus [26]): 15.3 mm; zone of inhibition at 100 µg/mL (Pseudomonas aeruginosa [27]): 11.8 mm; zone of inhibition at 25 µg/mL (Pseudomonas aeruginosa [28]): 9.17 mm; IC50 [29]: 61 µg/mL (≈ 222 µM)
